Measurements taken from ChEMBL document CHEMBL4177755, “Combating Drug-Resistant Fungi with Novel Imperfectly Amphipathic Palindromic Peptides” (J Med Chem, 2018).

Columns and labels:
[1] = test system: Candida parapsilosis; test: Fungicidal activity against Candida parapsilosis cgmcc 2.3989 after 96 hrs; assay type: functional; settings: Lodderomyces parapsilosis, cgmcc 2.3989, 96 h; read-out: MFC99.9
Method in brief: (§1)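 Wells from the 48 h, 28 °C RPMI 1640/MOPS microdilution plates were plated on YM agar and incubated a further 48 h at 28 °C. MFC is the lowest concentration killing at least 99.9% of cells. Run in triplicate with three biological replicates.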

[2] = test system: Candida tropicalis; test: Antifungal activity against Candida tropicalis cgmcc 2.1975 after 48 hrs by broth microdilution method; assay type: functional; settings: cgmcc 2.1975, 48 h
Method in brief: (§2)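 Modified CLSI M27-A2 broth microdilution. Yeast were suspended in MOPS-buffered RPMI 1640 at a final (0.5−1) × 10^3 CFU/mL and mixed 1:1 with peptide serially diluted in 0.2% BSA. Plates were incubated 48 h at 28 °C and read at A492. MIC is the lowest concentration giving 95% inhibition. Run in triplicate with three biological replicates.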

[3] = test system: Candida albicans; test: Antifungal activity against Candida albicans SP3902 after 48 hrs by broth microdilution method; assay type: functional; settings: SP3902, 48 h
Method in brief: (§3)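 Modified CLSI M27-A2 broth microdilution. Yeast at (0.5−1) × 10^3 CFU/mL in MOPS-buffered RPMI 1640 was mixed 1:1 with peptide serially diluted in 0.2% BSA and incubated 48 h at 28 °C. Absorbance was read at 492 nm; MIC is the lowest concentration inhibiting 95% of growth. Triplicate, three biological replicates.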

[4] = test system: Candida albicans; test: Antifungal activity against Candida albicans 14936 after 48 hrs by broth microdilution method; assay type: functional; settings: Candida albicans, 14936, 48 h; method in brief: as §3
[5] = test system: Escherichia coli; test: Antibacterial activity against Escherichia coli 1005 after 24 hrs; assay type: functional; settings: Escherichia coli, 1005, 24 h
Method in brief: (§4)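 Broth microdilution. Mid-log bacteria in MHB at a final (0.5−1) × 10^5 CFU/mL were mixed with equal volumes of peptide serially diluted in 0.2% BSA. Plates were incubated 24 h at 37 °C and read at A492. MIC is the lowest concentration inhibiting 95% of growth. Each test was repeated at least 3 times.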

[6] = test system: Staphylococcus aureus; test: Bactericidal activity against Staphylococcus aureus ATCC 29213; assay type: functional; settings: read-out: MBC99.9
Method in brief: (§5)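 Wells from the 24 h, 37 °C MHB microdilution plates (bacteria at a final (0.5−1) × 10^5 CFU/mL; peptide diluted in 0.2% BSA) were plated on agar and incubated overnight. MBC is the lowest concentration killing >99.9% of cells. Each test was reproduced at least 3 times.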

[7] = test system: Escherichia coli; test: Antibacterial activity against Escherichia coli ATCC 25922 after 18 hrs in presence of FeCl3 by broth dilution method; assay type: functional; settings: ATCC 25922, 18 h
[8] = test system: Staphylococcus epidermidis; test: Bactericidal activity against Staphylococcus epidermidis ATCC 12228; assay type: functional; settings: read-out: MBC99.9; method in brief: as §5
[9] = test system: Staphylococcus epidermidis; test: Antibacterial activity against Staphylococcus epidermidis ATCC 12228 after 24 hrs; assay type: functional; settings: ATCC 12228, 24 h; method in brief: as §4
[10] = test system: Candida albicans; test: Antifungal activity against Candida albicans cgmcc 2.2086 in presence of FeCl3 by broth dilution method; assay type: functional
[11] = test system: Candida albicans; test: Antifungal activity against fluconazole-resistant Candida albicans 56452 after 48 hrs by broth microdilution method; assay type: functional; settings: Candida albicans, 56452, 48 h; method in brief: as §3
[12] = test system: Escherichia coli; test: Antibacterial activity against Escherichia coli ATCC 25922 after 18 hrs in presence of KCl by broth dilution method; assay type: functional; settings: ATCC 25922, 18 h
[13] = test system: Candida albicans; test: Antifungal activity against Candida albicans cgmcc 2.2086 in presence of ZnCl2 by broth dilution method; assay type: functional
[14] = test system: Candida albicans; test: Fungicidal activity against fluconazole-resistant Candida albicans 17546 after 96 hrs; assay type: functional; settings: Candida albicans, 17546, 96 h; read-out: MFC99.9
Method in brief: (§6)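 After the 48 h, 28 °C broth microdilution in MOPS-buffered RPMI 1640 (inoculum (0.5−1) × 10^3 CFU/mL), 50 μL from each well was plated on YM agar for a further 48 h at 28 °C. MFC is the lowest concentration killing at least 99.9% of cells. Triplicate, three biological replicates.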

[15] = test system: Candida tropicalis; test: Fungicidal activity against Candida tropicalis cgmcc 2.1975 after 96 hrs; assay type: functional; settings: cgmcc 2.1975, 96 h, read-out: MFC99.9; method in brief: as §1
[16] = test system: Escherichia coli; test: Bactericidal activity against Escherichia coli 1005; assay type: functional; settings: read-out: MBC99.9; method in brief: as §5
[17] = test system: Escherichia coli; test: Antibacterial activity against Escherichia coli ATCC 25922 after 24 hrs; assay type: functional; settings: ATCC 25922, 24 h; method in brief: as §4
[18] = test system: Escherichia coli; test: Bactericidal activity against Escherichia coli ATCC 25922; assay type: functional; settings: read-out: MBC99.9; method in brief: as §5
[19] = test system: Candida albicans; test: Antifungal activity against Candida albicans SP3876 after 48 hrs by broth microdilution method; assay type: functional; settings: SP3876, 48 h; method in brief: as §3
[20] = test system: Pichia kudriavzevii; test: Antifungal activity against Candida krusei cgmcc 2.1857 after 48 hrs by broth microdilution method; assay type: functional; settings: cgmcc 2.1857, 48 h; method in brief: as §2
[21] = test system: Candida albicans; test: Antifungal activity against Candida albicans SP3903 after 48 hrs by broth microdilution method; assay type: functional; settings: SP3903, 48 h; method in brief: as §3
[22] = test system: Staphylococcus aureus; test: Antibacterial activity against Staphylococcus aureus ATCC 29213 after 24 hrs; assay type: functional; settings: ATCC 29213, 24 h
Method in brief: (§7)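 Modified NCCLS broth microdilution. Mid-log bacteria at (0.5−1) × 10^5 CFU/mL in MHB were mixed 1:1 with peptide serially diluted in 0.2% BSA and incubated 24 h at 37 °C. Absorbance was read at 492 nm; MIC is the lowest concentration inhibiting 95% of growth. At least 3 repeats.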

[23] = test system: Candida albicans; test: Fungicidal activity against Candida albicans cgmcc 2.2086 after 96 hrs; assay type: functional; settings: cgmcc 2.2086, 96 h, read-out: MFC99.9; method in brief: as §6
[24] = test system: Salmonella typhimurium; test: Antibacterial activity against Salmonella typhimurium ATCC 14028 after 24 hrs; assay type: functional, Salmonella enterica subsp. enterica serovar Typhimurium; settings: Salmonella enterica, ATCC 14028, 24 h; method in brief: as §4
[25] = test system: Candida albicans; test: Antifungal activity against Candida albicans 58288 after 48 hrs by broth microdilution method; assay type: functional; settings: Candida albicans, 58288, 48 h; method in brief: as §3
[26] = test system: Candida albicans; test: Fungicidal activity against Candida albicans SP3876 after 96 hrs; assay type: functional; settings: SP3876, 96 h, read-out: MFC99.9; method in brief: as §6
[27] = test system: Candida albicans; test: Fungicidal activity against Candida albicans isolated from alveolar fluid after 96 hrs; assay type: functional; settings: read-out: MFC99.9; method in brief: as §6
[28] = test system: Candida albicans; test: Antifungal activity against Candida albicans cgmcc 2.2086 in presence of NaCl by broth dilution method; assay type: functional
[29] = test system: Candida albicans; test: Antifungal activity against fluconazole-resistant Candida albicans 56214 after 48 hrs by broth microdilution method; assay type: functional; settings: Candida albicans, 56214, 48 h; method in brief: as §3
[30] = test system: Candida albicans; test: Antifungal activity against Candida albicans cgmcc 2.2086 in presence of MgCl2 by broth dilution method; assay type: functional
[31] = test system: Candida albicans; test: Fungicidal activity against Candida albicans 58288 after 96 hrs; assay type: functional; settings: Candida albicans, 58288, 96 h; read-out: MFC99.9; method in brief: as §6
[32] = Bactericidal activity against Salmonella pullorum ATCC 7913; assay type: functional, Salmonella enterica subsp. enterica serovar Pullorum; settings: Salmonella enterica, read-out: MBC99.9; method in brief: as §5
[33] = test system: Staphylococcus aureus; test: Antibacterial activity against Staphylococcus aureus ATCC 25923 after 24 hrs; assay type: functional; settings: ATCC 25923, 24 h; method in brief: as §7

Substance | MFC [1] [µM] | MIC95 [2] [µM] | MIC95 [3] [µM] | MIC95 [4] [µM] | MIC95 [5] [µM] | MBC [6] [µM] | MIC [7] [µM] | MBC [8] [µM] | MIC95 [9] [µM] | MIC [10] [µM] | MIC95 [11] [µM] | MIC [12] [µM] | MIC [13] [µM] | MFC [14] [µM] | MFC [15] [µM] | MBC [16] [µM] | MIC95 [17] [µM] | MBC [18] [µM] | MIC95 [19] [µM] | MIC95 [20] [µM] | further results
H-RIIRRIRRIIR-NH2 | > 64 | 1 | 16 | 8 | 8 | > 64 | 16 | 32 | 16 | 16 | 8 | 16 | 64 | 16 | 2 | 8 | 16 | 32 | 8 | 4 | MIC95 [21]: 4 µM; MIC95 [22]: 64 µM; MFC [23]: 64 µM; MIC95 [24]: 16 µM; MIC95 [25]: 8 µM; MFC [26]: 16 µM; MFC [27]: 32 µM; MIC [28]: 64 µM; MIC95 [29]: 8 µM; MIC [30]: 32 µM; MFC [31]: 16 µM; MBC [32]: 64 µM; MIC95 [33]: 32 µM
H-RRLRLLLRLRR-NH2 | 64 | 2 | 4 | 8 | 4 | 16 | 8 | 4 | 4 | 8 | 4 | 4 | 8 | 16 | 4 | 4 | 4 | 4 | 4 | 4 | MIC95 [21]: 2 µM; MIC95 [22]: 16 µM; MFC [23]: 16 µM; MIC95 [24]: 4 µM; MIC95 [25]: 8 µM; MFC [26]: 4 µM; MFC [27]: 8 µM; MIC [28]: 64 µM; MIC95 [29]: 4 µM; MIC [30]: 8 µM; MFC [31]: 8 µM; MBC [32]: 8 µM; MIC95 [33]: 4 µM
H-LLRRLRRLL-NH2 | > 64 | 4 | > 64 | 32 | 16 | 64 | 16 | 16 | 16 | 64 | 32 | 16 | 64 | > 64 | 8 | 16 | 16 | 32 | 32 | 8 | MIC95 [21]: 16 µM; MIC95 [22]: 64 µM; MFC [23]: 64 µM; MIC95 [24]: 16 µM; MIC95 [25]: 64 µM; MFC [26]: 4 µM; MFC [27]: > 64 µM; MIC [28]: 64 µM; MIC95 [29]: 32 µM; MIC [30]: 64 µM; MFC [31]: 32 µM; MBC [32]: 64 µM; MIC95 [33]: 16 µM
